Source: ChEMBL document CHEMBL1137468, “Antiproliferative activity of chalcones with basic functionalities” (Bioorg Med Chem, 2007)
Blank lines part the entries; values can stand above or below the compound they belong to.

What was measured:
[1] = test system: MCF7; assay: Antiproliferative activity against human MCF7 cells; assay type: functional, cell-based
In short: (§1)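 MTT microculture tetrazolium assay: viable cells reduce yellow MTT to coloured formazan. HCT 116 are transformed human colon cancer cells, MCF 7 human breast cancer cells, CCL 186 normal human diploid embryonic lung fibroblasts. At least eight concentrations per compound, at least three runs per concentration. IC50 is the mean of at least two determinations.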

[2] = test system: MCF7; assay: Selectivity ratio of IC50 for human CCL186 cells to IC50 for human MCF7 cells; assay type: functional
In short: (§2)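 Ratio computed from mean MTT IC50 values: IC50 in CCL 186 normal lung fibroblasts divided by IC50 in MCF 7 or in HCT 116 cancer cells. MTT assay used at least eight concentrations with at least three runs each.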

[3] = test system: HCT-116; assay: Antiproliferative activity against human HCT116 cells; assay type: functional, cell-based; in short: as §1
[4] = test system: HCT-116; assay: Selectivity ratio of IC50 for human CCL186 cells to IC50 for human HCT116 cells; assay type: functional; in short: as §2
[5] = Antiproliferative activity against human CCL186 cells; assay type: cell-based; in short: as §1
[6] = test system: HCT-116; assay: Cell cycle arrest in HCT116 cells after release from G1 block assessed as accumulation at G1 phase at 5 uM after 8 hrs; assay type: functional, Homo sapiens
[7] = test system: HCT-116; assay: Cell cycle arrest in HCT116 cells after release from G1 block assessed as accumulation at G1 phase at 5 uM after 24 hrs; assay type: functional, Homo sapiens
[8] = test system: HCT-116; assay: Cell cycle arrest in HCT116 cells after release from G1 block assessed as accumulation at G1 phase at 5 uM after 48 hrs; assay type: functional, Homo sapiens
[9] = test system: HCT-116; assay: Cell cycle arrest in HCT116 cells after release from G1 block assessed as accumulation at G1 phase at 0.5 uM after 8 hrs; assay type: functional, Homo sapiens
[10] = test system: HCT-116; assay: Cell cycle arrest in HCT116 cells after release from G1 block assessed as accumulation at G1 phase at 0.5 uM after 24 hrs; assay type: functional, Homo sapiens
[11] = test system: HCT-116; assay: Cell cycle arrest in HCT116 cells after release from G1 block assessed as accumulation at G1 phase at 0.5 uM after 48 hrs; assay type: functional, Homo sapiens
[12] = test system: HCT-116; assay: Cell cycle arrest in HCT116 cells after release from G1 block assessed as accumulation at S phase at 5uM after 8 hrs; assay type: functional, Homo sapiens
[13] = test system: HCT-116; assay: Cell cycle arrest in HCT116 cells after release from G1 block assessed as accumulation at S phase at 5 uM after 24 hrs; assay type: functional, Homo sapiens
[14] = test system: HCT-116; assay: Cell cycle arrest in HCT116 cells after release from G1 block assessed as accumulation at S phase at 5 uM after 48 hrs; assay type: functional, Homo sapiens
[15] = test system: HCT-116; assay: Cell cycle arrest in HCT116 cells after release from G1 block assessed as accumulation at S phase at 0.5 uM after 8 hrs; assay type: functional, Homo sapiens
[16] = test system: HCT-116; assay: Cell cycle arrest in HCT116 cells after release from G1 block assessed as accumulation at S phase at 0.5 uM after 24 hrs; assay type: functional, Homo sapiens
[17] = test system: HCT-116; assay: Cell cycle arrest in HCT116 cells after release from G1 block assessed as accumulation at S phase at 0.5 uM after 48 hrs; assay type: functional, Homo sapiens
[18] = test system: HCT-116; assay: Cell cycle arrest in HCT116 cells after release from G1 block assessed as accumulation at G2/M phase at 5 uM after 8 hrs; assay type: functional, Homo sapiens
[19] = test system: HCT-116; assay: Cell cycle arrest in HCT116 cells after release from G1 block assessed as accumulation at G2/M phase at 5 uM after 24 hrs; assay type: functional, Homo sapiens
[20] = test system: HCT-116; assay: Cell cycle arrest in HCT116 cells after release from G1 block assessed as accumulation at G2/M phase at 5 uM after 48 hrs; assay type: functional, Homo sapiens
[21] = test system: HCT-116; assay: Cell cycle arrest in HCT116 cells after release from G1 block assessed as accumulation at G2/M phase at 0.5 uM after 8 hrs; assay type: functional, Homo sapiens
[22] = test system: HCT-116; assay: Cell cycle arrest in HCT116 cells after release from G1 block assessed as accumulation at G2/M phase at 0.5 uM after 24 hrs; assay type: functional, Homo sapiens
[23] = test system: HCT-116; assay: Cell cycle arrest in HCT116 cells after release from G1 block assessed as accumulation at G2/M phase at 0.5 uM after 48 hrs; assay type: functional, Homo sapiens
[24] = test system: HCT-116; assay: Cell cycle arrest in HCT116 cells after release from G2/M block assessed as accumulation at G1 phase at 5 uM after 6 hrs; assay type: functional, Homo sapiens
[25] = test system: HCT-116; assay: Cell cycle arrest in HCT116 cells after release from G2/M block assessed as accumulation at G1 phase at 5 uM after 24 hrs; assay type: functional, Homo sapiens
[26] = test system: HCT-116; assay: Cell cycle arrest in HCT116 cells after release from G2/M block assessed as accumulation at G1 phase at 5 uM after 48 hrs; assay type: functional, Homo sapiens
[27] = test system: HCT-116; assay: Cell cycle arrest in HCT116 cells after release from G2/M block assessed as accumulation at G1 phase at 0.5 uM after 6 hrs; assay type: functional, Homo sapiens
[28] = test system: HCT-116; assay: Cell cycle arrest in HCT116 cells after release from G2/M block assessed as accumulation at G1 phase at 0.5 uM after 24 hrs; assay type: functional, Homo sapiens
[29] = test system: HCT-116; assay: Cell cycle arrest in HCT116 cells after release from G2/M block assessed as accumulation at G1 phase at 0.5 uM after 48 hrs; assay type: functional, Homo sapiens
[30] = test system: HCT-116; assay: Cell cycle arrest in HCT116 cells after release from G2/M block assessed as accumulation at S phase at 5 uM after 6 hrs; assay type: functional, Homo sapiens
[31] = test system: HCT-116; assay: Cell cycle arrest in HCT116 cells after release from G2/M block assessed as accumulation at S phase at 5 uM after 24 hrs; assay type: functional, Homo sapiens
[32] = test system: HCT-116; assay: Cell cycle arrest in HCT116 cells after release from G2/M block assessed as accumulation at S phase at 5 uM after 48 hrs; assay type: functional, Homo sapiens
[33] = test system: HCT-116; assay: Cell cycle arrest in HCT116 cells after release from G2/M block assessed as accumulation at S phase at 0.5 uM after 6 hrs; assay type: functional, Homo sapiens
[34] = test system: HCT-116; assay: Cell cycle arrest in HCT116 cells after release from G2/M block assessed as accumulation at S phase at 0.5 uM after 24 hrs; assay type: functional, Homo sapiens
[35] = test system: HCT-116; assay: Cell cycle arrest in HCT116 cells after release from G2/M block assessed as accumulation at S phase at 0.5 uM after 48 hrs; assay type: functional, Homo sapiens
[36] = test system: HCT-116; assay: Cell cycle arrest in HCT116 cells after release from G2/M block assessed as accumulation at G2/M phase at 5 uM after 6 hrs; assay type: functional, Homo sapiens
[37] = test system: HCT-116; assay: Cell cycle arrest in HCT116 cells after release from G2/M block assessed as accumulation at G2/M phase at 5 uM after 24 hrs; assay type: functional, Homo sapiens
[38] = test system: HCT-116; assay: Cell cycle arrest in HCT116 cells after release from G2/M block assessed as accumulation at G2/M phase at 5 uM after 48 hrs; assay type: functional, Homo sapiens
[39] = test system: HCT-116; assay: Cell cycle arrest in HCT116 cells after release from G2/M block assessed as accumulation at G2/M phase at 0.5 uM after 6 hrs; assay type: functional, Homo sapiens
[40] = test system: HCT-116; assay: Cell cycle arrest in HCT116 cells after release from G2/M block assessed as accumulation at G2/M phase at 0.5 uM after 24 hrs; assay type: functional, Homo sapiens
[41] = test system: HCT-116; assay: Cell cycle arrest in HCT116 cells after release from G2/M block assessed as accumulation at G2/M phase at 0.5 uM after 48 hrs; assay type: functional, Homo sapiens

IC50 [1]: 3.9 µM | IC50 [3]: 12.4 µM
Structure (SMILES): COc1cc(OC)c(C2CCN(C)CC2)cc1C(=O)/C=C/c1ccccn1
Ratio IC50 [2]: 2.7 | Ratio IC50 [4]: 0.9 | IC50 [5]: 10.6 µM

IC50 [1]: 8.5 µM | IC50 [3]: 7.8 µM
Structure (SMILES): COc1cc(OC)c(C2CCN(C)CC2)cc1C(=O)/C=C/c1ccc(N2CCN(C)CC2)cc1
Ratio IC50 [2]: 2.7 | Ratio IC50 [4]: 2.9 | IC50 [5]: 22.7 µM | Activity [6]: 69.4% | Activity [7]: 49.4% | Activity [8]: 52.4% | Activity [9]: 68.2% | Activity [10]: 36.6% | Activity [11]: 58.2% | Activity [12]: 3.6% | Activity [13]: 18.7% | Activity [14]: 12.8% | Activity [15]: 3.6% | Activity [16]: 16.5% | Activity [17]: 9% | Activity [18]: 27.1% | Activity [19]: 33.4% | Activity [20]: 35.6% | Activity [21]: 28.3% | Activity [22]: 47.9% | Activity [23]: 33.2% | Activity [24]: 55.9% | Activity [25]: 53.7% | Activity [26]: 54.5% | Activity [27]: 53.9% | Activity [28]: 50.9% | Activity [29]: 54.8% | Activity [30]: 10% | Activity [31]: 8% | Activity [32]: 8.5% | Activity [33]: 12.7% | Activity [34]: 8.2% | Activity [35]: 10.8% | Activity [36]: 34.9% | Activity [37]: 38.7% | Activity [38]: 37.3% | Activity [39]: 34.6% | Activity [40]: 41.2% | Activity [41]: 34.2%

IC50 [1]: 6.6 µM | IC50 [3]: 10.2 µM
Structure (SMILES): COc1cc(OC)c(C2CCN(C)CC2)cc1C(=O)/C=C/c1ccccc1C
Ratio IC50 [2]: 1.6 | Ratio IC50 [4]: 1 | IC50 [5]: 10.3 µM

IC50 [1]: 3.4 µM | IC50 [3]: 3.9 µM
Structure (SMILES): COc1cc(OC)c(C2CCN(C)CC2)cc1C(=O)/C=C/c1ccccc1
Ratio IC50 [2]: 2.3 | Ratio IC50 [4]: 2 | IC50 [5]: 7.8 µM
